Screening data: PubChem, several laboratories
GRIN3A LBD mod: modulators (binders) of human NR3A ligand-binding domain; NR3A LBD differential scanning fluorimetry, Tm shift; 0% = protein alone, 100% = glycine-bound protein; Tm shift relative to glycine control, % at 25 µM; 2.5% of 340,000 active;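 active = melting temperature shift of at least 10% of the positive control shift, at one fixed dose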
WT yeast gro inh: growth inhibition of WT yeast, mitochondrial fusion screen; mitochondrial fusion phenotypic screen, WT strain; inhibition, % at 10 µM; 2.1% of 190,000 active; AID 1362; in the data active = inhibition above about 58%; tested in S. cerevisiae
EBV gp42 block: blocks Epstein-Barr virus glycoprotein 42 binding; Q1HVG2; Fluorescence polarization binding assay, mP read-out; inhibition, % (tested at 21.74 µM); 0.42% of 220,000 active; in the data active = inhibition above about 50%
Target sequence (Q1HVG2 whole entry, looked up): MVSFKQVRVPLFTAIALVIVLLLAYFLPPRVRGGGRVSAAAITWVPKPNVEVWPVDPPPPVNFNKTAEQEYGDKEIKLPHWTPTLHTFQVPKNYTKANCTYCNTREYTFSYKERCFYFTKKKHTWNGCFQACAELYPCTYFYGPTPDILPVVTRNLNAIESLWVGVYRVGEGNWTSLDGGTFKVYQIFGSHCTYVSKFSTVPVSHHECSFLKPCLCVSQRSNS
Tb MetRS inh: blocks T. brucei methionyl-tRNA synthetase activity; inhibition, % at 11.9 µM; 0.4% of 360,000 active; purified T. brucei MetRS, ATP depletion, Kinase-Glo luminescence;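 active = inhibition above a per-plate cutoff of the control wells' mean inhibition plus 3 SD, cut at about 5.5% in these data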
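Material: T. brucei methionyl-tRNA synthetase, purified; reagent: substrates ATP, L-methionine and bulk Escherichia coli tRNA; dosing: 11.9 µM single point; timing: 15 min plus 2 h at 25 °C; detection: luminescence of leftover ATP; evaluation: % inhibition; control set: DMSO-only wells as low control; replicates: singlicate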
MPTP block: blocks calcium-induced mitochondrial swelling; isolated mouse mitochondria, Ca2+ swelling absorbance, 30 min; inhibition, % at 10 µM; 1.4% of 360,000 active;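 active = inhibition of 50% or more, scaled per plate between neutral and stimulator controls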
CHOP inh: CHOP inhibition in unfolded protein response; 3.8% of 220,000 active; inhibition, % at 10 µM; CHO-K1 CHOP-promoter luciferase, tunicamycin-induced, 15-18 h;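 active = compounds that reduced the stress-induced luciferase reporter signal by more than about 70% of percent inhibition, limit read from the data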
A number is an active result; - = inactive; . = not tested or not shown. This is a sample that favours compounds with a hit; in the whole collection about 6.4% have one here.

SMILES	GRIN3A LBD mod	WT yeast gro inh	EBV gp42 block	Tb MetRS inh	MPTP block	CHOP inh
O=C(Nc1ccncc1)Nc1ccncc1	-	-	-	-	-	-
Cc1ccc(Cn2c(C(CO)Nc3nc(-c4ccc(F)cc4)cs3)nc3ccccc32)cc1 (configuration not stated)	19	.	.	-	-	.
O=C(Cn1c2ccccc2c(=O)c2ccccc21)N/N=C/c1ccc(N2CCCC2)c([N+](=O)[O-])c1	-	-	74	-	-	-
COc1cc(/C=C2/SC(=S)N(Cc3ccccc3)C2=O)ccc1O	20.3	.	.	-	-	.
C=C(C)C1CC=C(C)/C(=N/NC(=O)COc2ccc(C)cc2)C1 (configuration not stated)	-	-	-	-	-	70.3
CC12CCC(C(=O)Nc3cccc(Cl)c3)(C(Br)C1=O)C2(C)C (configuration not stated)	-	-	-	-	-	-
O=C(N/N=C/C=C\c1ccccc1[N+](=O)[O-])c1cc(-c2ccccc2)nc2ccccc12	10.5	-	-	-	-	-
O=c1c2ccccc2nc2c3ccccc3c(NCCN3CCOCC3)nn12	.	-	-	.	.	-
Cc1ccccc1-c1nnc(NC(=O)c2cc3ccccc3oc2=O)s1	.	-	-	.	.	-
CC1CN=C(NC(=O)c2cccc([N+](=O)[O-])c2)S1 (configuration not stated)	-	.	.	-	-	.
COCCNC(=O)C1(C)CCN(Cc2ccccc2C#N)C1 (configuration not stated)	.	.	.	-	-	.
Cc1ccc(C(=O)O/N=C(\N)c2ccccn2)cc1	-	.	.	-	-	.
COc1ccc(CCNc2nncc(=O)[nH]2)cc1OC	-	-	-	-	-	-
OC(Cc1ccncc1)(c1ccccc1)c1ccccc1	14.2	.	.	-	-	.
CCOc1ccc2nc(N/C(N)=N/C(=S)Nc3cccc(C)c3)nc(C)c2c1	23	-	-	-	-	-
COc1ccc(/C=N/n2cc(-c3ccc(OC)cc3)nc2N)cc1	-	-	-	-	-	70
Cc1cc(C)cc(NC(=O)Cn2c(=O)oc3cc(S(=O)(=O)N4CC(C)CC(C)C4)ccc32)c1 (configuration not stated)	-	-	-	-	-	83
O=C1CC(c2ccco2)Cc2nc(Nc3nc(-c4ccccc4)c4ccccc4n3)ncc21 (configuration not stated)	-	-	-	-	-	93
Cc1cc(Oc2ccccc2)nc(-c2ccccc2)n1	-	-	-	-	-	77.9
CN(C)CCCN(C(=O)c1ccc(S(=O)(=O)N2CCCC2)cc1)c1nc2c(F)cc(F)cc2s1	.	.	.	-	-	.
NS(=O)(=O)c1cccc(NC(=O)COC(=O)Cn2cc(C(F)(F)F)ccc2=O)c1	-	.	.	-	-	.
O=[N+]([O-])c1ccc(Cl)c2c1C1C=CCC1C(c1ccccn1)N2 (configuration not stated)	-	-	-	-	-	-
Cc1cc(C)c(Cn2c(=O)n(CCCC(=O)NCc3ccco3)c(=O)c3sccc32)c(C)c1	-	-	-	-	-	-
O=C(N/N=C/c1cc(Cl)cc([N+](=O)[O-])c1O)C1CC1	-	.	-	-	-	-
COc1ccc(-c2cc(-c3ccc(Br)cc3)nc3ncnn23)cc1OC	-	-	-	-	-	78.9
SMILES	GRIN3A LBD mod	WT yeast gro inh	EBV gp42 block	Tb MetRS inh	MPTP block	CHOP inh
Cc1ccccc1NC(=O)c1ccc(S(=O)(=O)N2CCCC2)cc1	-	.	.	-	-	.
Cc1cc(C)c(C(N)=O)c(Nc2cccc3ccccc23)n1	-	62	-	-	-	-
CS(=O)(=O)N(CC(=O)Nc1ccccc1Sc1ccccc1)c1cccc(Br)c1	-	-	-	-	-	77.1
Cc1ccc(S(=O)(=O)NCc2ccco2)cc1C	-	-	-	-	-	-
COc1ccc(N/N=C(/C)c2cnnc(-c3ccccc3)n2)cc1	13.2	-	-	-	-	-
COc1ccccc1N(C)S(=O)(=O)c1ccc(C(=O)NCc2ccccc2CN2CCCC2)cc1	-	.	.	-	-	.
CC(C)c1ccc(OCC(=O)NN2C(=O)c3ccccc3C2=O)c(Br)c1	-	.	.	-	-	.
N#Cc1sc2nc(C3CC3)cc(-c3ccc(Cl)cc3)c2c1N	-	72	-	-	-	-
CSc1nc2ccccc2cc1/C=C(\C#N)c1ccc(Cl)c(Cl)c1	16.8	-	-	-	-	-
